Source: ChEMBL document CHEMBL1157638, “Fluorescent epigenetic small molecule induces expression of the tumor suppressor ras-association domain family 1A and inhibits human prostate xenograft” (J Med Chem, 2010)
The source made the active and inactive calls. The rule behind the calls is not given here.

Assays:
[1] = test system: PC-3; experiment: Increase in RASSF1A gene expression in human PC3 cells at 15 uM after 3 days hrs by RT-PCR; assay type: functional
Procedure, shortened: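 PC-3 cells incubated 3 days with compound, then RNA extracted with TRIzol. 500 ng total RNA reverse-transcribed with random hexamers. RASSF1A amplified with previously described primers and conditions. Products run on 1.5% agarose and stained with ethidium bromide. Bands quantified by densitometry against untreated cells, with RASSF1A re-expression from the reference alkaloid set to 100%.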

[2] = test system: PC-3; experiment: Decrease in DNA synthesis in human PC3 cells at 5 uM after 24 hrs by BrdU incorporation assay; assay type: functional, cell-based
Procedure, shortened: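 PC-3 cells were seeded at 2 × 10⁴ cells/well and exposed to 5 μM compound or DMSO for 24 h. BrdU incorporation was read by chemiluminescent cell proliferation ELISA on a luminometer. Background without anti-BrdU-peroxidase was subtracted and values were normalized to untreated control. Values are mean ± SEM.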

[3] = test system: PC-3; experiment: Growth inhibition of human PC3 cells after 24 hrs by trypan blue exclusion method; assay type: functional; settings: PC-3, 24 h
Procedure, shortened: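 PC-3 cells grown in phenol red-free IMEM with 10% FBS, 2 mM glutamine and penicillin/streptomycin at 37 °C, 5% CO2. Seeded in triplicate at 1.5 × 10⁴ cells/well. After 24 h, treated with DMSO vehicle or 1, 5, 15, 30 or 60 μM compound for 24 h. Cells trypsinized, stained with 0.4% trypan blue, and live and dead cells counted by hemocytometer. Mean ± SEM of three independent observations.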

[4] = target: DNA (cytosine-5)-methyltransferase 1 (Homo sapiens) (UniProt P26358); experiment: Inhibition of DNA methyltransferase activity in human PC3 cells at 15 uM after 3 days; assay type: cell-based; settings: PC-3
Procedure, shortened: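 PC-3 cells in complete growth medium treated 3 days with compound, then harvested. Nuclear extracts prepared by kit protocol, and DNMT activity measured with a commercial DNMT activity kit against untreated cells. Mean of three independent experiments ± SEM.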

[5] = test system: PC-3; experiment: […] in RASSF1A gene expression in human PC3 cells at 15 uM after 3 days hrs by RT-PCR; assay type: functional, cell-based

Sequence of DNA (cytosine-5)-methyltransferase 1 (Homo sapiens) (P26358 whole entry): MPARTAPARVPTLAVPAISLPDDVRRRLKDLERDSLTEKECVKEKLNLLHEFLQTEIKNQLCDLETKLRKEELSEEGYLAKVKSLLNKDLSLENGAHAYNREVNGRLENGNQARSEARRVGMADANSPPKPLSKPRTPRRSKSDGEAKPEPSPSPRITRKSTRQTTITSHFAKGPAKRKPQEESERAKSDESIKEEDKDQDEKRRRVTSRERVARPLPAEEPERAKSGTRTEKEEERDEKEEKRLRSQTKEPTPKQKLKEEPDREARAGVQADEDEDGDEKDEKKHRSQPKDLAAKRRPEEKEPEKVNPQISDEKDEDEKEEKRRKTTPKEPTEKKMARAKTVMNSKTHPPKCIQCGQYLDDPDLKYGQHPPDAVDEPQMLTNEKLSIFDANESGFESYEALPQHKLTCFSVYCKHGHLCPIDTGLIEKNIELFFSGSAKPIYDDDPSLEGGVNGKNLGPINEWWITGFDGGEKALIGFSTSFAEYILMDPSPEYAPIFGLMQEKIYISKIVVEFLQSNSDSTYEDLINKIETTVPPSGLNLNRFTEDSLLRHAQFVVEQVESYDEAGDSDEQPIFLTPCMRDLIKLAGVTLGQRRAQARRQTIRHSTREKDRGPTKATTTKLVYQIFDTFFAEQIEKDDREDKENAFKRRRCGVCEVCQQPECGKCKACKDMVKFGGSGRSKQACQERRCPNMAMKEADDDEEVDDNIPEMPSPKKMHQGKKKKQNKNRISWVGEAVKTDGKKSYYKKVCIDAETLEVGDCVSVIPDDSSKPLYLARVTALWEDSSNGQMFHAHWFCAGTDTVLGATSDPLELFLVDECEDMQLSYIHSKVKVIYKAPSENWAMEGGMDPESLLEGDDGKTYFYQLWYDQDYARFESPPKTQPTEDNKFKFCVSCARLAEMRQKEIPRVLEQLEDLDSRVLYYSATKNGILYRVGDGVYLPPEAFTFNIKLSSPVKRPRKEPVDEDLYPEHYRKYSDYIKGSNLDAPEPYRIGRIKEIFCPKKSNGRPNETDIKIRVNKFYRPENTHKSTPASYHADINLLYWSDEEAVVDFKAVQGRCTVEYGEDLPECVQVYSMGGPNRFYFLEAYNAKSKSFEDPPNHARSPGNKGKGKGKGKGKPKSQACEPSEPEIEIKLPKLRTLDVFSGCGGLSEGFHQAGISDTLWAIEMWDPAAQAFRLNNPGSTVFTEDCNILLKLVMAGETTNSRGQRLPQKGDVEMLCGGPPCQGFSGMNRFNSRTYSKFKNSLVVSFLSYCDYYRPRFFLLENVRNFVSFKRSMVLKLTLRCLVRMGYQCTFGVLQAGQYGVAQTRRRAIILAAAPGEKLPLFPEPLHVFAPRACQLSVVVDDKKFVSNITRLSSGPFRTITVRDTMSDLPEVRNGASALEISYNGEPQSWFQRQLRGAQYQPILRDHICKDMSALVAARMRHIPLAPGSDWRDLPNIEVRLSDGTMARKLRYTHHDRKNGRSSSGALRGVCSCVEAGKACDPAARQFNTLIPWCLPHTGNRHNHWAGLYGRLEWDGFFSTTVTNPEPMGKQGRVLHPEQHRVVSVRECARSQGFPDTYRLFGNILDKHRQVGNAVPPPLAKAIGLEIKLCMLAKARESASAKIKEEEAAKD

Row | GI50 [3] | Activity [4] | SMILES | Activity [1] | Activity [2] | Activity [5]
1 | 17.6 µM | Active | COc1ccc2c(c1)[nH]c1c(C)c(OCc3ccccc3)ccc12 | 50% | Active | 
2 | 48.9 µM |  | COc1ccc2c(c1)[nH]c1cc(OCc3ccccc3)c(C)cc12 | inactive |  | inactive

The next lines start with the compound.

Row | SMILES | GI50 [3] | Activity [4] | Activity [1] | Activity [2] | Activity [5]
3 | COc1ccc2c(c1)[nH]c1c(C)c(O)ccc12 | 18.7 µM | Active |  |  | 
4 | COc1ccc2c(c1)[nH]c1cc(OS(=O)(=O)c3cccc4c(N(C)C)cccc34)c(C)cc12 | 22.9 µM |  | inactive |  | inactive
5 | COc1ccc2c(c1)[nH]c1cc(O)c(C)cc12 | 15.3 µM | Active |  | Active | 
